Assay outcomes deposited in PubChem by several laboratories.
A selection: hits, their analogues and other compounds. The true share with any hit is near 3.1%.
HKDC1 inh = HKDC1 hexokinase inhibitors, primary screen, biochemical, fluorescence, uHTS | inhibition, % at 20 µM | 0.16% of 340,000 active | recombinant HKDC1, G6PDH/diaphorase resazurin coupled fluorescence | Q2TB90 | AID 493160, 2011;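 active = inhibition above about 35% when tested at 20 µM, limit read from the data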
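Assay system: recombinant HKDC1 hexokinase; detection: coupled resazurin fluorescence, excitation 525 nm, emission 613 nm; benchmarks: DMSO-plus-enzyme-mix negative control, buffer-substituted positive control; compound dosing: single 20 µM dose; schedule: 90 min at room temperature in dark; also added: glucose plus 1 mM ATP as hexokinase substrates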
Tb hexokinase = Trypanosoma brucei hexokinase 1 inhibitors, primary screen, biochemical, G6PDH-coupled NADH absorbance, MLSCN library; AID 1430, 2008; 0.11% of 220,000 active; recombinant TbHK1, G6PDH-coupled NADH A340; hexokinase 1 [Trypanosoma brucei]; inhibition, % at 10 µM;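 active = inhibition of 50% or more in the single-dose primary screen; inactive = inhibition below 50%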
HSP90 refold inh = HSP90 inhibitors, primary screen, cell lysate, luminescence; Heat shock protein HSP 90 (rabbit reticulocyte lysate; luciferase refolding); Rabbit reticulocyte lysate, luciferase refolding luminescence, 3 h; inhibition, % at 5.6 µM; 0.91% of 290,000 active; AID 1789, 2009;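 active = inhibition above the screen-wide mean plus 3 SD, computed separately per campaign, cut at about 16% in these data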;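 note: inhibitors lower the luminescence because luciferase stays unfolded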
HSF1 activator = HSF-1 activators, primary screen, NIH3T3-HGL cells, MG132 stress, luminescence, single point. NIH3T3-HGL HSF-1 luciferase reporter, 8 h; 100% = twice DMSO control signal. activation, % at 9 µM. 1.7% of 300,000 active;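 active = mean replicate activation of at least 50% with a set share of replicates each reaching 50%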
Hsp70 activator = Hsp70 transcriptional activators, primary screen, cell-based, HeLa, Hsp70 promoter luciferase, luminescence, 10 µM; HeLa Hsp70 promoter luciferase reporter; scaled: vehicle 0, proteasome-inhibitor control 100%; activation, % at 10 µM; 0.04% of 200,000 active; AID 1203, 2008;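 active = activation above the mean across all tested compounds plus 3 SD, cutoff set per campaign, cut at about 5.5% in these data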
HSF1 inh = HSF1 inhibitors in luciferase reporter cells, primary screen, cell-based, NIH3T3, luminescence | activity change, negative = inhibition, % at 7.5 µM (by protocol) | NIH3T3-HGL HSE-luciferase, MG132-induced, luminescence 8 h; stronger effect = lower value | AID 2098, 2009 | 0.77% of 300,000 active;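 active = more than half of replicate wells show activity change below -50%, luminescence cut by over half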;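 note: luciferase reports HSF-1 transcriptional activity via heat shock element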
Hits are given with their value; . = inactive; ? = inconclusive; / = not tested or not shown.

SMILES	HKDC1 inh	Tb hexokinase	HSP90 refold inh	HSF1 activator	Hsp70 activator	HSF1 inh
CCc1ccc(N(CC(=O)NC(C)C)C(=O)CCC(=O)Nc2ccccn2)cc1	.	/	.	.	/	.
CCN(CCCNC(=O)CCCCn1c(=O)[nH]c2ccccc2c1=O)c1ccccc1	.	.	.	74	.	.
c1coc(CSc2ncnc3c2oc2ccccc23)c1	.	.	.	66	/	.
O=C(COc1ccc(F)c(Cl)c1)Nc1ccc(N2CCOCC2)cc1	.	/	/	/	/	/
O=C(O)c1cccc(NC(=O)c2ccccc2NC(=O)c2ccccc2F)c1	.	/	.	.	/	-68
Cc1cc(C(=O)COc2ccc3ccc(=O)oc3c2)c(C)n1Cc1cccs1	.	.	.	.	.	.
C[C@]12CC[C@@H]3c4cc(O)c(O)cc4CC[C@H]3[C@@H]1CC[C@@H]2O	.	/	.	85.4	.	.
COc1ccc(C(=O)N2CCCN(C)CC2)cc1S(=O)(=O)N1CCCc2ccccc21	.	.	.	.	.	.
CN(CC(=O)Nc1cccc(F)c1)C(=O)COc1cccc2c1OC(C)(C)C2	.	/	.	.	/	.
Cc1cc(C)cc(OC(=O)CS(=O)c2ccc(C(F)(F)F)cc2[N+](=O)[O-])c1 (configuration not stated)	.	.	.	170.7	.	.
Cc1ccc(NC(=O)c2cc(C)on2)cc1	.	.	.	.	.	.
COc1ccc(OCC(=O)N2CCCC(CO)(CCOc3ccccc3)C2)cc1 (configuration not stated)	.	/	.	.	/	.
O=C(N/N=C/c1ccccc1)c1ccc(CN2C(=O)c3cccc4cccc2c34)cc1	.	.	.	.	.	.
O=C1CC(c2ccccc2)CC(O)=C1C=Nc1ccc(Cl)cc1 (configuration not stated)	.	.	.	141	.	.
Cc1nc(SCc2nc3c(O)cccc3[nH]2)c2oc3ccccc3c2n1	.	/	/	/	/	/
CC(=O)c1ccccc1NC(=O)COC(=O)c1cc2ccccc2[nH]1	.	/	/	/	/	/
CC1=NNC(=O)C1CCC(=O)N/N=C/C(Br)=C/c1ccccc1 (configuration not stated)	.	.	.	88	.	.
O=C(Nc1ccccc1N1CCCC1)C1CCN(C(=O)c2ccc(Cl)cc2)CC1	.	/	/	.	/	.
CC(O)CCc1nc2ccc(C(=O)O)cc2[nH]1 (configuration not stated)	.	.	.	.	.	.
CCOc1ccc(C(=O)NCC(=O)NNC(=O)CN(C)S(=O)(=O)c2ccc(Cl)cc2)cc1OCC	.	/	/	/	/	/
C=CCn1c(-c2ccccc2OC)n[nH]c1=S	.	.	.	.	.	.
C/C(=N\Nc1cccc2cccnc12)c1ccc[nH]1	.	.	.	63	.	.
Cc1ncoc1C(=O)Nc1ccc(Oc2ccccc2)cc1	.	.	.	52.4	.	.
CC(Cc1cccs1)NC(=O)Nc1ccc(Cl)cc1 (configuration not stated)	.	.	.	62	.	.
CC1Cc2ccccc2N1C(=O)COC(=O)c1ccc(S(=O)(=O)N(C)C)cc1 (configuration not stated)	.	.	.	.	.	-78
SMILES	HKDC1 inh	Tb hexokinase	HSP90 refold inh	HSF1 activator	Hsp70 activator	HSF1 inh
CCS(=O)(=O)c1ncc(Cl)c(C(=O)Nc2ccc(S(=O)(=O)N(C)c3ccccc3)cc2)n1	.	/	.	.	/	?
Cc1ccccc1C(=O)NC(=S)Nc1sc2c(c1C#N)CCC(C)C2 (configuration not stated)	.	.	.	.	.	.
C=CCn1c(O)c(N=NC(=S)Nc2ccc(OC)c(Cl)c2)c2ccccc21	.	.	.	55	.	.
CC1=NNC(=O)C1CC(=O)N/N=C/C(Br)=C/c1ccccc1 (configuration not stated)	.	.	.	.	/	.
CCCC(=O)N1CCN(c2ccc(NC(=O)c3ccc(Br)o3)cc2)CC1	.	.	.	.	.	.
COc1cccc(N(C(=O)CCl)C(C(=O)NCCc2ccccc2)c2cccs2)c1 (configuration not stated)	.	.	.	.	.	-92
O=C(NCCc1csc(-c2ccccc2)n1)c1c(F)cccc1F	.	.	41	.	.	.
O=C(NCCc1csc(-c2ccccc2)n1)c1c(F)cccc1Cl	.	.	.	.	.	.
O=C(Nc1cc2nn(-c3ccccc3)nc2cc1Cl)c1ccco1	.	.	.	.	.	.
COc1ccccc1NC(=O)CSc1nc2n[nH]c(C)c2c(=N)n1-c1ccccc1Cl	.	.	.	60	.	.
c1cc2c(cc1C1CCCN1)OCCCO2 (configuration not stated)	.	.	.	.	.	-71
CSc1nc2nccc(/C=C\c3ccccc3)n2n1	.	.	.	56	.	.
CCN(CC)c1ccc(/C=N/Nc2nc3ccccc3[nH]2)cc1	.	.	.	430.8	.	.
O=C(NC1CCCC1)C1CCN(C(=O)c2ccc(Cl)cc2)CC1	.	/	.	54	/	.
O=S(=O)(NC1c2cccc3cccc(c23)C1N1CCNCC1)c1ccc(Cl)cc1 (configuration not stated)	.	.	.	61	.	.
COc1ccc(C2/C(=C(/O)c3ccc4c(c3)CC(C)O4)C(=O)C(=O)N2CCCn2ccnc2)cc1OC (configuration not stated)	.	/	/	/	/	/
C[C@H](NC(=O)[C@@H]1Cc2ccccc2CN1)C(=O)Nc1ccc2c(c1)OCCO2	.	/	.	.	/	.
Cc1ccc(NC(=O)c2ccc3c(c2)C(=O)N(c2ccccc2C)C3=O)nc1	.	/	/	/	/	/
CCn1c(C(=O)OC)cc2c1ccn2-c1ccc(F)cc1	.	.	.	52	.	.
Clc1ccc(SCc2cn3ccccc3n2)cc1	.	.	.	78	.	.
CC(C)(C)C(=O)Nc1sc2c(c1C#N)CCN(Cc1ccccc1)C2	.	/	.	57	/	.
COc1ccc(-c2[nH]c(-c3ccc(C(=O)O)cc3)nc2-c2ccccc2)cc1	.	.	.	.	.	.
COc1nc(-c2ccccc2)c2cc(Br)ccc2n1	.	/	/	.	/	-68.4
CN(C(=O)CN1C(=O)S/C(=C\c2ccccc2)C1=O)C1CCS(=O)(=O)C1 (configuration not stated)	.	/	.	.	/	-86.3
CC(O/N=C(\N)c1ccccc1)C(=O)Nc1cccc(C(F)(F)F)c1 (configuration not stated)	.	/	/	/	/	/
Cc1ccc(C(=O)Nc2sc3c(c2C(=O)O)CCCCC3)o1	.	.	.	.	.	.
CCCCn1c(N)c(N(C(=O)CSc2nnc(C)n2-c2ccccc2)C2CCCC2)c(=O)[nH]c1=O	.	/	/	/	/	/
